A short description of series [1]: Intrinsic clearance in mouse microsomes assessed per mg protein at 100 uM by HPLC analysis. It is filed as ADME, Microsome.
The subject of series [2] is Mycobacterium tuberculosis. The series can be described thus: Antimycobacterial activity against Mycobacterium tuberculosis assessed as growth inhibition after 5 days by MABA/resazurin assay. In kind it is functional. The settings on record: 120 h.
The subject of series [3] is Saccharomyces cerevisiae. The series can be described thus: Antimicrobial activity against Saccharomyces cerevisiae. It is filed as organism-based.
Series [4] in a line: Partition coefficient, log D of the compound. It is filed as physicochemical. The settings on record: octanol/water.
A short description of series [5]: Fraction unbound in plasma at 20 uM after 18 hrs by equilibrium dialysis method. In kind it is ADME, cell-free. (In general: In equilibrium dialysis only unbound substance equilibrates across the membrane.)
A short description of series [6]: Solubility of the compound in 0.1 M phosphate buffer after 24 hrs by UV/MS analysis. It is filed as physicochemical. Put shortly:
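Solubility measured in presence of 2% (v/v) DMSO.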

The nature of series [7]: Inhibition of Mycobacterium tuberculosis NDH-2 by UV spectrophotometry. The procedure, abridged:
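Purified Mtb NDH-2 at 1 nM in 50 mM Hepes-NaOH pH 7.5 with 100 mM NaCl, 0.008% Brij-35 and 300 μM NADH; reaction started with 50 μM menadione, run 1 h at 37 °C. NADH oxidation followed as fall in absorbance at 340 nm. Screening at 20 μM, then concentration-response for IC50.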

The nature of series [8]: Toxicity in RBC assessed as hemolysis. In kind it is cell-based. As to conditions: erythrocyte.

≈ marks a conversion by molar mass, not a printed value.

As to `Nc1nc(Nc2ccc3nc(-c4ccc(F)cc4)cc(N)c3c2)cc(-c2ccc(Cl)cc2)n1`, in series [1], the intrinsic metabolic clearance (microsomal CLint) – broadly, the capacity of the preparation to metabolise the compound, expressed as a volume cleared per time – at 100 µM was 13.4 µL/min/mg. Besides, the MIC in series [2] was 1.91 µM (≈ 0.873 µg/mL); in series [3], greater than 32 µg/mL. The logD (in general, the decadic logarithm of the distribution of all forms, ionised or not, between an organic phase and buffer at a given pH) in series [4] amounted to 3. For the same compound, in series [5], the fraction unbound – broadly, free concentration divided by total concentration – at 18 h, 20 µM was 0.008. Also, in series [6], the concentration in solution (solubility at 24 h) came to 6 µM (≈ 2.74 µg/mL). Moreover, half-maximal inhibition in series [7] (IC50) was put at 43 nM. The MHC in series [8] is greater than 32 µg/mL.

For `Cc1cccc(-c2cc(Nc3ccc4nc(-c5ccc(F)cc5)cc(N)c4c3)nc(N)n2)c1`, the MIC in series [2] was less than 0.81 µM; in series [3], greater than 32 µg/mL. This compound also yielded a logD in series [4] of 3.18. This compound came in with a fraction unbound at 18 h, 20 µM in series [5] of 0.0144. For the same compound, the concentration in solution in series [6] (solubility at 24 h) was 70 µM (≈ 30.6 µg/mL). In addition, the IC50 (in general, the concentration at which inhibition is half-maximal) in series [7] came to 96 nM. Also, the MHC in series [8] is greater than 32 µg/mL.

In series [1], `Nc1nc(Nc2ccc3nc(-c4ccc(F)cc4)cc(N)c3c2)cc(-c2ccc(C(F)(F)F)cc2)n1` came in with a microsomal CLint at 100 µM of less than 4 µL/min/mg. Further, the MIC is 2.88 µM (≈ 1.41 µg/mL) in series [2] and greater than 32 µg/mL in series [3]. In series [4], this compound returned a log distribution coefficient (logD) of 2.16. The solubility (usually how much of the substance goes into solution per volume) at 24 h in series [6] came to 2450 µM (≈ 1200 µg/mL). Besides, half-maximal inhibition in series [7] (IC50) required 81 nM. The MHC in series [8] was greater than 32 µg/mL.

For `Nc1nc(Nc2ccc3nc(-c4ccc(F)cc4)cc(N)c3c2)cc(-c2ccc(F)cc2)n1`, the MIC in series [2] is 1.14 µM (≈ 0.502 µg/mL); in series [3], greater than 32 µg/mL. Besides, the logD in series [4] stood at 3.06. This compound also gave a fraction unbound at 18 h, 20 µM in series [5] of 0.0249. For the same compound, the solubility at 24 h in series [6] was determined as 12 µM (≈ 5.29 µg/mL). This compound also yielded a 50% inhibitory concentration (IC50) in series [7] of 53 nM. For the same compound, the MHC in series [8] was greater than 32 µg/mL.

Turning to `Nc1nc(Nc2ccc3nc(-c4ccc(F)cc4)cc(N)c3c2)cc(-c2cccc(Cl)c2)n1`, the MIC in series [2] is 2.19 µM (≈ 1 µg/mL); in series [3], greater than 32 µg/mL. Further, the logD in series [4] was found to be 3.06. Also, in series [6], the concentration in solution (solubility at 24 h) came to 15 µM (≈ 6.85 µg/mL). The compound also showed a 50% inhibitory concentration (IC50) in series [7] of 50 nM. Moreover, the MHC in series [8] is greater than 32 µg/mL.

`Nc1nc(Nc2ccc3nc(-c4ccc(F)cc4)cc(N)c3c2)cc(-c2ccccc2)n1`: in series [2], the MIC is 1.67 µM (≈ 0.706 µg/mL). The IC50 in series [7] worked out at 73 nM.

Take `Nc1nc(Nc2ccc3nc(-c4ccc(F)cc4)cc(N)c3c2)cc(-c2ccccc2F)n1`: the MIC in series [2] turned out to be 3.21 µM (≈ 1.41 µg/mL). This compound showed a 50% inhibitory concentration (IC50) in series [7] of 187 nM.

`COc1ccccc1-c1cc(Nc2ccc3nc(-c4ccc(F)cc4)cc(N)c3c2)nc(N)n1`: the MIC in series [2] is 4.42 µM (≈ 2 µg/mL). The half-maximal inhibitory concentration (IC50) in series [7] was less than 620 nM.

As for `COc1cccc(-c2cc(N)c3cc(Nc4cc(-c5ccc(Cl)cc5)nc(N)n4)ccc3n2)c1`, the MIC in series [2] stood at 2.13 µM (≈ 0.999 µg/mL). Also, in series [7], the half-inhibitory concentration (IC50) is less than 260 nM.

Consider `Nc1nc(Nc2ccc3nc(-c4ccc(F)cc4)cc(N)c3c2)cc(-c2ccccn2)n1`, for which, in series [2], the MIC was determined as 9.45 µM (≈ 4 µg/mL). In addition, the 50% inhibitory concentration (IC50) in series [7] was 133 nM.

Regarding `CC(C)c1cc(Nc2ccc3nc(-c4ccc(F)cc4)cc(N)c3c2)nc(N)n1`, in series [2], the MIC is 7.28 µM (≈ 2.83 µg/mL). Also, inhibition in series [7] was half-maximal at 1470 nM (IC50).

Take `CCc1cc(Nc2ccc3nc(-c4ccc(F)cc4)cc(N)c3c2)nc(N)n1`: in series [2], the MIC stood at 15.1 µM (≈ 5.66 µg/mL). The same compound displayed an IC50 in series [7] of 2400 nM.

Turning to `Cc1cc(Nc2ccc3nc(-c4ccc(F)cc4)cc(N)c3c2)nc(N)n1`, the MIC in series [2] is 22.2 µM (≈ 8 µg/mL). In series [7], this compound displayed a half-maximal inhibitory concentration (IC50) of 601 nM.

As to `Cc1cccc(-c2cc(Nc3ccc4nccc(N)c4c3)nc(N)n2)c1`, the MIC in series [2] came out at 48.9 µM (≈ 16.7 µg/mL). Half-maximal inhibition in series [7] (IC50) was put at 10800 nM.

As to `Cn1ccc(-c2cc(Nc3ccc4nc(-c5ccc(F)cc5)cc(N)c4c3)nc(N)n2)n1`, the MIC in series [2] is 53.1 µM (≈ 22.6 µg/mL). The midpoint of inhibition in series [7], the IC50, lay at 1380 nM.

On to `Nc1nc(Nc2cnc3ccccc3c2)cc(-c2cccc(Cl)c2)n1`, for which the MIC in series [2] was greater than 73 µM. In series [7], this compound showed a concentration for half-maximal inhibition (IC50) of 5770 nM.

Regarding `Nc1nc(Nc2cnc3ccccc3c2)cc(-c2ccc(C(F)(F)F)cc2)n1`, the MIC in series [2] was 66.6 µM (≈ 25.4 µg/mL). In series [7], half-maximal inhibition (IC50) was put at 2050 nM.

With `Cc1cc(Nc2ccc3nc(C)ccc3c2)nc(C)n1`, in series [2], the MIC was greater than 121 µM. In series [7], this compound yielded an IC50 greater than 100000 nM.

The values above are taken from ChEMBL document CHEMBL2150948, “Quinolinyl Pyrimidines: Potent Inhibitors of NDH-2 as a Novel Class of Anti-TB Agents” (ACS Med Chem Lett, 2012).
